Data: ChEMBL document CHEMBL4610013, “Heteroarylamide smoothened inhibitors: Discovery of N-[2,4-dimethyl-5-(1-methylimidazol-4-yl)phenyl]-4-(2-pyridylmethoxy)benzamide (AZD8542) and N-[5-(1H-imidazol-2-yl)-2,4-dimethyl-phenyl]-4-(2- pyridylmethoxy)benzamide (AZD7254)” (Bioorg Med Chem, 2020)

Experiments:
[1] = Lipophilicity, logD of compound; format: physicochemical; settings: octanol/water
[2] = Metabolic stability in rat liver microsomes assessed as intrinsic clearance; format: ADME, Microsome; settings: read-out: CLH
[3] = Metabolic stability in human liver microsomes assessed as intrinsic clearance; format: ADME, Microsome; settings: read-out: CLH
[4] = Drug level in mouse plasma at 40 mg/kg, po administered as single dose measured after 1 hr; format: ADME, organism-based
Outline: (§1)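 Plasma was taken from Colo205 tumour-bearing female nude mice sacrificed 1 or 8 h after a single 40 mg/kg oral dose. Drug concentrations were measured in µM.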

[5] = Metabolic stability in human hepatocytes assessed as intrinsic clearance measured per million cells; format: ADME, cell-based, Hepatocyte; settings: read-out: CLH
[6] = Drug level in mouse plasma at 40 mg/kg, po administered as single dose measured after 8 hrs; format: ADME, organism-based; outline: as §1
[7] = Metabolic stability in rat hepatocytes assessed as intrinsic clearance measured per million cells; format: ADME, cell-based, Hepatocyte; settings: read-out: CLH
[8] = Oral bioavailability in rat; format: ADME, organism-based; settings: in vivo
[9] = Clearance in rat; format: ADME; settings: in vivo
[10] = Clearance in mouse; format: ADME, organism-based; settings: in vivo
[11] = Half life in mouse; format: ADME, organism-based; settings: in vivo
[12] = Half life in rat; format: ADME; settings: in vivo
[13] = Oral bioavailability in mouse; format: ADME, organism-based; settings: in vivo
[14] = Volume of distribution at steady state in rat; format: ADME; settings: in vivo, read-out: Vdss
[15] = Volume of distribution at steady state in mouse; format: ADME, organism-based; settings: in vivo, read-out: Vdss
[16] = Volume of distribution at steady state in guinea pig; format: ADME, Cavia porcellus; settings: in vivo, read-out: Vdss
[17] = Clearance in dog; format: ADME, Canis lupus familiaris; settings: in vivo
[18] = Clearance in guinea pig; format: ADME, Cavia porcellus; settings: in vivo
[19] = Volume of distribution at steady state in dog; format: ADME, Canis lupus familiaris; settings: in vivo, read-out: Vdss
[20] = Half life in guinea pig; format: ADME, Cavia porcellus; settings: in vivo
[21] = test system: MDR1; assay: Apparent permeability in LLC-PK1 cells expressing MDR1; format: ADME, cell-based, Sus scrofa; settings: pig
Outline: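 The cells were MDR1-LLC PK1, a line engineered to express the P-gp efflux pump. Permeability was taken as apical-to-basolateral Papp (10⁻⁶ cm/s), and the efflux ratio was also derived.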

[22] = Metabolic stability in dog hepatocytes assessed as intrinsic clearance measured per million cells; format: ADME, cell-based, Canis lupus familiaris, Hepatocyte; settings: read-out: CLH
[23] = Metabolic stability in mouse hepatocytes assessed as intrinsic clearance measured per million cells; format: ADME, cell-based, Hepatocyte; settings: read-out: CLH
[24] = Half life in dog; format: ADME, Canis lupus familiaris; settings: in vivo
[25] = Oral bioavailability in dog; format: ADME, organism-based, Canis lupus familiaris; settings: in vivo

Cc1cc(Cl)c(-c2cn(C)c(C)n2)cc1NC(=O)c1ccc(OCc2ccccn2)cc1
logD [1]: 3.3

Cc1cc(C)c(-c2c(C)nn(C)c2C)cc1NC(=O)c1ccc(OCc2ccccn2)cc1
logD [1]: > 3
microsomal CLint [2]: 271 µL/min/mg
microsomal CLint [3]: 122 µL/min/mg

Cc1cc(C)c(-c2cnc(C)n2C)cc1NC(=O)c1ccc(OCc2ccccn2)cc1
concentration at 1 h [4]: 2.9 µM
logD [1]: 2.8
hepatocyte CLint [5]: 12 µL/min/1e6 cells
concentration at 8 h [6]: 0.28 µM
hepatocyte CLint [7]: 32 µL/min/1e6 cells

Cc1cc(C)c(-c2c[nH]nc2C)cc1NC(=O)c1ccc(OCc2ccccn2)cc1
concentration at 1 h [4]: 5.5 µM
logD [1]: > 3
concentration at 8 h [6]: 0.23 µM
microsomal CLint [2]: 55 µL/min/mg
microsomal CLint [3]: 20 µL/min/mg

Cc1ccc(-c2ncc[nH]2)cc1NC(=O)c1ccc(OCc2ccccn2)cc1
logD [1]: 3
concentration at 8 h [6]: 7.5 µM

Cc1cc(C)c(-c2ccccn2)cc1NC(=O)c1ccc(OCc2ccccn2)cc1
logD [1]: > 3
microsomal CLint [2]: 296 µL/min/mg
microsomal CLint [3]: 209 µL/min/mg

Cc1cc(Cl)c(-c2cn(C)cn2)cc1NC(=O)c1ccc(OCc2ccccn2)cc1
logD [1]: 3.1

Cc1ccc(-c2ncc[nH]2)c(C)c1NC(=O)c1ccc(OCc2ccccn2)cc1
concentration at 1 h [4]: 3.3 µM
logD [1]: 2.8
concentration at 8 h [6]: 0.14 µM

Cc1ccc(-c2nccn2C)cc1NC(=O)c1ccc(OCc2ccccn2)cc1
logD [1]: 2.8

Cc1cc(C)c(-c2cccnc2)cc1NC(=O)c1ccc(OCc2ccccn2)cc1
logD [1]: > 3
microsomal CLint [2]: 78 µL/min/mg
microsomal CLint [3]: 62 µL/min/mg

Cc1cc(F)c(-c2ncc[nH]2)cc1NC(=O)c1ccc(OCc2ccccn2)cc1
concentration at 1 h [4]: 58 µM
logD [1]: 3
concentration at 8 h [6]: 20 µM
hepatocyte CLint [7]: 14 µL/min/1e6 cells

Cc1ccc(-c2cn(C)cn2)cc1NC(=O)c1ccc(OCc2ccccn2)cc1
concentration at 1 h [4]: 63 µM
logD [1]: 2.5
concentration at 8 h [6]: 16 µM

Cc1nc(-c2ccc(C)c(NC(=O)c3ccc(OCc4ccccn4)cc3)c2)c[nH]1
logD [1]: 3

Cc1ccc(-c2cn(C)c(C)n2)cc1NC(=O)c1ccc(OCc2ccccn2)cc1
logD [1]: 2.7

CS(=O)(=O)c1ccc(C(=O)Nc2ccc(Cl)c(-c3ccccn3)c2)c(Cl)c1 [VISMODEGIB]
concentration at 1 h [4]: 10.3 µM
bioavailability [8]: 49%
logD [1]: 2.8
clearance [9]: 2 mL/min/kg
clearance [10]: 5.6 mL/min/kg
hepatocyte CLint [5]: < 1 µL/min/1e6 cells
half-life [11]: 1 h
concentration at 8 h [6]: 18.8 µM
hepatocyte CLint [7]: 16 µL/min/1e6 cells
half-life [12]: 1.9 h
bioavailability [13]: 33%

Cc1cc(C)c(-c2cn(C)cn2)cc1NC(=O)c1ccc(OCc2ccccn2)cc1
Vd [14]: 0.2 L/kg
Vd [15]: 0.4 L/kg
concentration at 1 h [4]: 94 µM
bioavailability [8]: 90%
Vd [16]: 0.5 L/kg
logD [1]: 3
clearance [9]: 1.7 mL/min/kg
clearance [10]: 6.1 mL/min/kg
clearance [17]: 4.7 mL/min/kg
hepatocyte CLint [5]: 6 µL/min/1e6 cells
clearance [18]: 1.6 mL/min/kg
Vd [19]: 0.5 L/kg
half-life [11]: 0.8 h
half-life [20]: 4.2 h
concentration at 8 h [6]: 16 µM
Papp [21]: 16.5 ×10⁻⁶ cm/s
hepatocyte CLint [22]: 10 µL/min/1e6 cells
hepatocyte CLint [7]: 19 µL/min/1e6 cells
half-life [12]: 2.4 h
hepatocyte CLint [23]: < 1 µL/min/1e6 cells
half-life [24]: 1.4 h
bioavailability [25]: 32%
bioavailability [13]: 70%

Cc1cc(C)c(-c2ccc(N)cn2)cc1NC(=O)c1ccc(OCc2ccccn2)cc1
logD [1]: 3.2
microsomal CLint [2]: 32 µL/min/mg
microsomal CLint [3]: 9 µL/min/mg

Cc1ccc(-c2c[nH]cn2)cc1NC(=O)c1ccc(OCc2ccccn2)cc1
logD [1]: 2.8

Cc1ccc(-c2cnc(C)n2C)cc1NC(=O)c1ccc(OCc2ccccn2)cc1
concentration at 1 h [4]: 1.8 µM
logD [1]: 2.8
concentration at 8 h [6]: 0.08 µM

Cc1cc(C)c(-c2cccc(N)n2)cc1NC(=O)c1ccc(OCc2ccccn2)cc1
logD [1]: > 3
microsomal CLint [2]: 155 µL/min/mg
microsomal CLint [3]: 88 µL/min/mg

Cc1csc(-c2cc(NC(=O)c3ccc(OCc4ccccn4)cc3)c(C)cc2C)n1
logD [1]: > 3
microsomal CLint [2]: 147 µL/min/mg
microsomal CLint [3]: 513 µL/min/mg

Cc1cc(Cl)c(-c2ncc[nH]2)cc1NC(=O)c1ccc(OCc2ccccn2)cc1
logD [1]: > 3

Cc1ccc(-c2[nH]cnc2C)cc1NC(=O)c1ccc(OCc2ccccn2)cc1
logD [1]: 2.9

Cc1cc(C)c(-c2ncc[nH]2)cc1NC(=O)c1ccc(OCc2ccccn2)cc1
Vd [14]: 1.2 L/kg
Vd [15]: 1.6 L/kg
concentration at 1 h [4]: 22.3 µM
bioavailability [8]: 100%
Vd [16]: 1.8 L/kg
logD [1]: 3.1
clearance [9]: 24 mL/min/kg
clearance [10]: 31 mL/min/kg
clearance [17]: 4 mL/min/kg
hepatocyte CLint [5]: 9 µL/min/1e6 cells
clearance [18]: 18 mL/min/kg
Vd [19]: 0.9 L/kg
half-life [11]: 0.7 h
half-life [20]: 1.5 h
concentration at 8 h [6]: 1.9 µM
Papp [21]: 7.5 ×10⁻⁶ cm/s
hepatocyte CLint [22]: 1.4 µL/min/1e6 cells
hepatocyte CLint [7]: 18 µL/min/1e6 cells
half-life [12]: 1.1 h
hepatocyte CLint [23]: 6.6 µL/min/1e6 cells
half-life [24]: 3.3 h
bioavailability [25]: 100%
bioavailability [13]: 75%

Cc1cc(Cl)c(-c2nccn2C)cc1NC(=O)c1ccc(OCc2ccccn2)cc1
logD [1]: 3.2

Cc1cc(C)c(-c2nc3ccccc3[nH]2)cc1NC(=O)c1ccc(OCc2ccccn2)cc1
logD [1]: > 3.5
microsomal CLint [2]: 21 µL/min/mg
microsomal CLint [3]: 30 µL/min/mg

Cc1cc(C)c(-c2ccc(N)nn2)cc1NC(=O)c1ccc(OCc2ccccn2)cc1
concentration at 1 h [4]: 33 µM
logD [1]: 2.6
concentration at 8 h [6]: 2.7 µM
microsomal CLint [2]: 8 µL/min/mg
microsomal CLint [3]: < 4 µL/min/mg
